The source of these data is ChEMBL document CHEMBL3808325, “Discovery and Optimization of Macrocyclic Quinoxaline-pyrrolo-dihydropiperidinones as Potent Pim-1/2 Kinase Inhibitors” (ACS Med Chem Lett, 2016).

Series [1] concerns Mus musculus. Kind of series: In vivo inhibition of Pim1/2-mediated BAD protein phosphorylation at Ser-112 in human KMS-12-BM cells xenografted in SCID-beige mouse assessed as pBAD level at 100 mg/kg, po administered as single dose measured after 16 hrs by meso scale discovery assay. Format: functional. Also noted: scale not given: the % may be the effect or the level left. The method in brief: (§1)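 KMS-12-BM xenograft mice given a single oral dose of 25, 50 or 100 mg/kg. Tumor Ser-112 pBAD measured at time points through 16 h postdose. EC50 obtained by fitting all individual total plasma concentration–pBAD response data. Unbound value derived from mouse plasma fraction unbound.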

In series [2] the target is T1, Serine/threonine-protein kinase pim-2 (Homo sapiens, UniProt Q9P1W9). Nature of the series: Inhibition of human full-length Pim2 expressed in Escherichia coli assessed as phosphorylation of biotinylated BAD peptide at Ser 112 preincubated for 30 mins followed by substrate addition measured after 1 hr by HTRF assay. The method in brief:
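Cell-free kinase assay using recombinant Pim-1 or Pim-2. Read-out is phosphorylation of a short BAD peptide sequence spanning Ser-112.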
(In general: In TR-FRET formats the signal depends on donor and acceptor labels being close together.)
Target sequence in this assay (Q9P1W9 whole entry): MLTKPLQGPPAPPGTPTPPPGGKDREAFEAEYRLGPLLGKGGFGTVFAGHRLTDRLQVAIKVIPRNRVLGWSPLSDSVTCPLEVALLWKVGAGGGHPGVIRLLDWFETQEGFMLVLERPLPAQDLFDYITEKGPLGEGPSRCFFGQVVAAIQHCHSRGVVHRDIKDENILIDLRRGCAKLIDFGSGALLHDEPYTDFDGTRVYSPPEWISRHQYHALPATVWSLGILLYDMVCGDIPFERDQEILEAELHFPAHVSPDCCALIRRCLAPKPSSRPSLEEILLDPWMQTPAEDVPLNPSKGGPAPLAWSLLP

Series [3] can be described thus: Half life in Sprague-Dawley rat at 2 mg/kg, iv. Particulars: in vivo. Format: ADME, organism-based. A digest of the protocol: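 Pharmacokinetics in male Sprague–Dawley rats. Clearance also expressed as a percentage of liver blood flow. Oral bioavailability determined.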
Series [4] addresses Casein kinase I isoform delta (Homo sapiens) (UniProt P48730). Kind of series: Inhibition of full-length human CSNK1D expressed in bacterial system assessed as remaining enzyme activity at 1 uM by KINOMEscan assay. A digest of the protocol:
(§2)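 scanMAX KINOMEscan panel of 392 nonmutant kinases, compound tested at 1 μM. Result expressed as percent of control (POC). S(10) and S(1) scores are the fraction of kinases with POC below 10% and below 1%.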

Series [5] concerns Mus musculus. Nature of the series: Toxicity in human KMS-12-BM cells xenografted SCID-beige mouse assessed as drug tolerability at 10 to 100 mg/kg, po qd. The format is organism-based. Particulars: in vivo. A digest of the protocol: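 Tolerability followed in KMS-12-BM xenograft mice given oral doses once daily at 10, 25, 50 or 100 mg/kg over a 16-day efficacy study. Body weight monitored throughout.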
(In general: A xenograft is tissue or cells of one species grown in another, often human tumour cells in immunodeficient mice.)

Series [6] addresses Dual specificity protein kinase CLK2 (Homo sapiens) (UniProt P49760). Nature of the series: Inhibition of human CLK2 assessed as remaining enzyme activity at 1 uM by KINOMEscan assay. The method in brief:
as §2

Series [7] has as its target Serine/threonine-protein kinase haspin (Homo sapiens) (UniProt Q8TF76). Kind of series: Inhibition of human haspin assessed as remaining enzyme activity at 1 uM by KINOMEscan assay. The method in brief: as §2
The target in series [8] is Casein kinase I isoform epsilon (Homo sapiens) (UniProt P49674). Nature of the series: Inhibition of full-length human CSNK1E expressed in bacterial system assessed as remaining enzyme activity at 1 uM by KINOMEscan assay. A digest of the protocol:
as §2

The subject of series [9] is Mus musculus. Kind of series: In vivo inhibition of Pim1/2-mediated BAD protein phosphorylation at Ser-112 in human KMS-12-BM cells xenografted in SCID-beige mouse assessed as pBAD level at 25 mg/kg, po administered as single dose measured after 16 hrs by meso scale discovery assay. Format: functional. Further details: scale not given: the % may be the effect or the level left. A digest of the protocol:
as §1

A short description of series [10]: Drug metabolism in rat liver microsomes assessed as compound turnover at 1 uM incubated for 30 mins. The format is ADME. The settings on record: read-out: Drug metabolism. (Microsomes from liver hold many membrane-bound enzymes, among them those of drug oxidation.)
Series [11] addresses Mitogen-activated protein kinase kinase kinase 19 (Homo sapiens) (UniProt Q56UN5). Nature of the series: Inhibition of human YSK4 assessed as remaining enzyme activity at 1 uM by KINOMEscan assay. The method in brief:
as §2

Series [12] deals with T1, Serine/threonine-protein kinase pim-2. Nature of the series: Inhibition of human PIM2 assessed as remaining enzyme activity at 1 uM by KINOMEscan assay. A digest of the protocol:
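Profiled at 1 μM compound across a scanMAX KINOMEscan panel of 392 nonmutant kinases. Activity is reported as percent-of-control (POC). Panel-wide S(10) and S(1) selectivity scores are the fraction of kinases with POC below 10% and below 1%.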
Target sequence in this assay (Q9P1W9 whole entry, looked up): as the sequence (Q9P1W9 whole entry) above

In series [13] the target is Casein kinase I isoform alpha-like (Homo sapiens) (UniProt Q8N752). Kind of series: Inhibition of full-length human CSNK1A1L expressed in bacterial system assessed as remaining enzyme activity at 1 uM by KINOMEscan assay. A digest of the protocol: as §2
Sequence of Casein kinase I isoform alpha-like (Homo sapiens) (Q8N752 whole entry, canonical isoform): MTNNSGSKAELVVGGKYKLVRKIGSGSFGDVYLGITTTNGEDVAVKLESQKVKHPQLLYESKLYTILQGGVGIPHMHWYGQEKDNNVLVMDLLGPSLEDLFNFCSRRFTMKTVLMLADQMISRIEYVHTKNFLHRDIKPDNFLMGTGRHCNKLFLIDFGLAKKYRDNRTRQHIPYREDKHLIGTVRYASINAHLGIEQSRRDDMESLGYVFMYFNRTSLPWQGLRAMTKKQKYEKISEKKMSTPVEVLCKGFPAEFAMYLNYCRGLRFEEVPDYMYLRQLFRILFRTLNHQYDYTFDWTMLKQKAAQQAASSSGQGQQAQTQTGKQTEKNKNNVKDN
The target in series [14] is Serine/threonine-protein kinase pim-1 (Homo sapiens, UniProt P11309). Nature of the series: Inhibition of human full-length Pim1 expressed in Escherichia coli assessed as phosphorylation of biotinylated BAD peptide at Ser-112 preincubated for 30 mins followed by substrate addition measured after 1 hr by HTRF assay.
Sequence of Serine/threonine-protein kinase pim-1 (P11309 whole entry): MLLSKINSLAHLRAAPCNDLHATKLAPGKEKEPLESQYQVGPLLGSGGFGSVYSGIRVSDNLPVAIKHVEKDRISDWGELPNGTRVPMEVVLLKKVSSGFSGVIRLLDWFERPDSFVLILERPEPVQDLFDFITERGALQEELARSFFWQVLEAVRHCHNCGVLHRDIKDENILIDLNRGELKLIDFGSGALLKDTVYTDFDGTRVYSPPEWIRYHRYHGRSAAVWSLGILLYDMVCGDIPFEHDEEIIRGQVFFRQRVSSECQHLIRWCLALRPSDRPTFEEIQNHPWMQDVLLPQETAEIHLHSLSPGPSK
Series [15] is described as follows: Protein binding in rat assessed as as fraction unbound at 5 uM by rapid equilibrium dialysis method. Format: ADME. Particulars: plasma.
The nature of series [16]: Antitumor activity against human KMS-12-BM cells xenografted in SCID-beige mouse at 100 mg/kg, po qd relative to vehicle control. Particulars: read-out: TGI. The format is functional. A digest of the protocol:
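Mouse KMS-12-BM xenograft efficacy study running 16 days. Oral dosing once daily at 10, 25, 50 or 100 mg/kg. Tumor volume compared with vehicle-treated controls.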

Series [17] can be described thus: Fraction unbound in SCID-beige mouse plasma at 5 uM by LC/MS analysis. Format: ADME, cell-free.

Sequence of Serine/threonine-protein kinase haspin (Homo sapiens) (Q8TF76 whole entry, canonical isoform): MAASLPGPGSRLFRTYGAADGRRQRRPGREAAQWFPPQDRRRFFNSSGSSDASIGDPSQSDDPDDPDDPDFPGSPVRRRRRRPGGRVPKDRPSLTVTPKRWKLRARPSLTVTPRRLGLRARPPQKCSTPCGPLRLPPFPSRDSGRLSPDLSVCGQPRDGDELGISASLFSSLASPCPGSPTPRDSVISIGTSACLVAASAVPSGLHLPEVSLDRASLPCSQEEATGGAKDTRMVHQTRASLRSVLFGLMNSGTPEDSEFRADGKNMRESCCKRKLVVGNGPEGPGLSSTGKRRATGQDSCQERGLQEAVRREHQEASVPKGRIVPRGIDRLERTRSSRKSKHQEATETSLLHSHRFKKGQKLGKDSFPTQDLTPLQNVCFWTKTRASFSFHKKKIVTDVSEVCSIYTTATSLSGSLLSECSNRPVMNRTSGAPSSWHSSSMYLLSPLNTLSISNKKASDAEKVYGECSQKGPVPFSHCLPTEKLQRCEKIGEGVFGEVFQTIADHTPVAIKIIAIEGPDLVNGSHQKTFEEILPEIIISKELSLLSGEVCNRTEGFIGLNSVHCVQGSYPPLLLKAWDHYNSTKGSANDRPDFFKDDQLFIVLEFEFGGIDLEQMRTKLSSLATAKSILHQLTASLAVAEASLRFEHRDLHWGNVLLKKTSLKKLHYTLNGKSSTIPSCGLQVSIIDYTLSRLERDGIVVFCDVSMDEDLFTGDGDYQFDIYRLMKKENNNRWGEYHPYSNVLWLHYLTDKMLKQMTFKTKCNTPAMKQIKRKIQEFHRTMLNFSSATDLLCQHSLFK
Sequence of Casein kinase I isoform epsilon (Homo sapiens) (P49674 whole entry, looked up, canonical isoform): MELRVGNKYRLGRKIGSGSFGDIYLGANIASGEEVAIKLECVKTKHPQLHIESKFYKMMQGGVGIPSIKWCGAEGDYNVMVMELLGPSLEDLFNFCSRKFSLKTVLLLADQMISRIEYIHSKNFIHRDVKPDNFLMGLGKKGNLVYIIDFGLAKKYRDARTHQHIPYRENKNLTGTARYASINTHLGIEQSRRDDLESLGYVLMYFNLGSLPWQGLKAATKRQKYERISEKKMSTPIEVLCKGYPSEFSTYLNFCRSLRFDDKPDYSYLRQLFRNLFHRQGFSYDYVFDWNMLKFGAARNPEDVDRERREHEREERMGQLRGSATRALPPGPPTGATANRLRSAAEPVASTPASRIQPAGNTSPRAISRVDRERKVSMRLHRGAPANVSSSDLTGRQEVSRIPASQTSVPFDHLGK
Sequence of Casein kinase I isoform delta (Homo sapiens) (P48730 whole entry, looked up, canonical isoform): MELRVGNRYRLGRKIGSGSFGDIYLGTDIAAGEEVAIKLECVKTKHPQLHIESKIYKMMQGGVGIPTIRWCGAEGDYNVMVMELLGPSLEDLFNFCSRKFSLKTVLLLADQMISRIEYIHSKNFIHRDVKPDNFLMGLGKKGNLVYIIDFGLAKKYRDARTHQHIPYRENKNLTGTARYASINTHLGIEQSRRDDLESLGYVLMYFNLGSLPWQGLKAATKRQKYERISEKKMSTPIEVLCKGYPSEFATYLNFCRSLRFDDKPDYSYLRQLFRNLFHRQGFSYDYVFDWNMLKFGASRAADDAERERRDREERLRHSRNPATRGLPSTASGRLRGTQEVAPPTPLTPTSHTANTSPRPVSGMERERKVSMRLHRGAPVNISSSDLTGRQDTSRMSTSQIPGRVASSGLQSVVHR
Sequence of Mitogen-activated protein kinase kinase kinase 19 (Homo sapiens) (Q56UN5 whole entry): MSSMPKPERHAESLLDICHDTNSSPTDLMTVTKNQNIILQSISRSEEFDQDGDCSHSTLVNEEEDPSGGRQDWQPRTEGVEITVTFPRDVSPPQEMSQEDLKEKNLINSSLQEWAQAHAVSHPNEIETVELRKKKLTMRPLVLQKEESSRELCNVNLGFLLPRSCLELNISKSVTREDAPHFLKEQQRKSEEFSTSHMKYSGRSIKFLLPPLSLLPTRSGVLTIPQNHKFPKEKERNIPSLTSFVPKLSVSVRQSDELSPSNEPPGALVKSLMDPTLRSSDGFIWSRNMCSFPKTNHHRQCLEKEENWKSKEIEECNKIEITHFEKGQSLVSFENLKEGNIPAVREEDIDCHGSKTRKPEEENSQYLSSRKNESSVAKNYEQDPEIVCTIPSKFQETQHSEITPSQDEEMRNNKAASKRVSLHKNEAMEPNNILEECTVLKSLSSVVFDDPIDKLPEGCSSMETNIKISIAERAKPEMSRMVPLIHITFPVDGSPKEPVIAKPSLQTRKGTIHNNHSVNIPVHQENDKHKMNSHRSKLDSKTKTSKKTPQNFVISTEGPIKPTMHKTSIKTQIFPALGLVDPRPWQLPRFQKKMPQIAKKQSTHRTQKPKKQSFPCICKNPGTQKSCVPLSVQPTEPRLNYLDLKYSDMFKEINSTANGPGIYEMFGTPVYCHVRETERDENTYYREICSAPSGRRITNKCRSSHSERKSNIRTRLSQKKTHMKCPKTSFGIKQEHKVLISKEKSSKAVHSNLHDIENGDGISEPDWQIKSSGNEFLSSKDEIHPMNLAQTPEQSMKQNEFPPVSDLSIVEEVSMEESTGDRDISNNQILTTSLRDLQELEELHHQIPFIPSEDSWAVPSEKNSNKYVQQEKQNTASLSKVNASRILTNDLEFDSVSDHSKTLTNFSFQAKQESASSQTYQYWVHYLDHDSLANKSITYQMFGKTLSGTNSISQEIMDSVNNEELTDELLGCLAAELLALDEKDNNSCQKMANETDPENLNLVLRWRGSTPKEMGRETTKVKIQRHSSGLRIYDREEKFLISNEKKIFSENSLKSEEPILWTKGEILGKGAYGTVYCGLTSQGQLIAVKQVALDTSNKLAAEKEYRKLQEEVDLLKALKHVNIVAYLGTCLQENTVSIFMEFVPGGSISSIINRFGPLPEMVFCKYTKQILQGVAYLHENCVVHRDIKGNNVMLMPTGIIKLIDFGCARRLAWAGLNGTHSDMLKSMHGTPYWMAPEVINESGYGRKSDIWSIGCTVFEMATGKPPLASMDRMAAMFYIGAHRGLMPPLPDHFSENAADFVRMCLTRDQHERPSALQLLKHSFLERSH
Sequence of Dual specificity protein kinase CLK2 (Homo sapiens) (P49760 whole entry, looked up): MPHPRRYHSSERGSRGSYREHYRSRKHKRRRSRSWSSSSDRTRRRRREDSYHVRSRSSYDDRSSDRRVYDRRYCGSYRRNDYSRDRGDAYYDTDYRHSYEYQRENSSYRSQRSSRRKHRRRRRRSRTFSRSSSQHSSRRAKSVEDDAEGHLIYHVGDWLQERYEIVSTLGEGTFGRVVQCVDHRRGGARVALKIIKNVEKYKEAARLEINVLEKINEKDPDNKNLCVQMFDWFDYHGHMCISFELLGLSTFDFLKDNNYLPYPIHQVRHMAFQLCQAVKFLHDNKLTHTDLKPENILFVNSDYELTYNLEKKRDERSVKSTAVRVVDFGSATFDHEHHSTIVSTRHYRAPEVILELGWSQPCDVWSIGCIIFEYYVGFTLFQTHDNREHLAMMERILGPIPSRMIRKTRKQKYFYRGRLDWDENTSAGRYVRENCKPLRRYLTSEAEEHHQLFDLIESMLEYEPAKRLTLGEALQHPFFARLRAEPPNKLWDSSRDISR

On to `Cc1nc2cccc3c2nc1N[C@H](C)/C=C\C[C@H]1CNC(=O)c2cc-3[nH]c21`, for which the Activity is 53% in the series on Mus musculus [1]; < 10% in [4]; “Non-toxic” with Mus musculus [5]; < 10% in [6]; < 10% in series [7]; < 10% in [8]. Also, the Activity in the series on Mus musculus [9] was 0%; in [11] it was < 10%; in [12], < 10%; in series [13], < 10%. For the same compound, the values for the IC50 in series [2] and in series [14] were 0.5 nM and 0.3 nM, respectively. In [3], the half-life (as a rule, the time in which the quantity being followed falls by half) was 240 min. Moreover, in series [10], the metabolised at 0.5 h, 1 µM was found to be 39%. Besides, the fraction unbound (in general, the share of the substance not bound to proteins or other matrix) at 5 µM in series [15] worked out at 0.007; in series [17] it was 0.0084. Further, the inhibition in vivo at 100 mg/kg in [16] turned out to be 100%.
